Reference: PMC5182512 (Phytochemistry, 2014)

Target: CrSMT (Chlamydomonas reinhardtii, UniProt A8IJ34)
Experiment: [methyl-3H3]SAM radiometric assay, initial velocity, Lineweaver-Burk
Type: biochemical
Conditions: E. coli lysate; 100 μM SAM (saturating), phosphate buffer pH 7.5
In short: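 Recombinant 384-aa CrSMT expressed in E. coli BL21(DE3), IPTG-induced (0.4 mM, 2 h, 30 °C), French-press lysate in 20 mM phosphate, 5% glycerol, pH 7.5. Lysate (1–2 mg total protein) incubated 45 min with sterol acceptor 5–150 μM plus [methyl-3H3]SAM (0.6 μCi). Methanolic KOH saponification, hexane extraction of non-saponifiable lipids. Sterol-free background 500–1000 dpm. Lineweaver–Burk analysis.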

Structure (SMILES)	Km
CC(C)=CCC[C@@H](C)[C@H]1CC[C@@]2(C)C3=C(CC[C@]12C)[C@@]1(C)CC[C@H](O)C(C)(C)[C@@H]1CC3 [compound 1, Lanosterol]	24 µM
CC(C)=CCC[C@@H](C)[C@H]1CC[C@H]2C3=C(CC[C@]12C)[C@@]1(C)CC[C@H](O)C[C@@H]1CC3 [compound 9, Zymosterol]	22 µM
